FLuc act counter: affects firefly luciferase, flagging false hits in luciferase stimulation screens | P08659 | ATPlite luciferase biochemical, luminescence, 10 min; 0 = ATP-free wells, 1 = DMSO control | activation factor at 10 µM | 200,000 tested, under 10 active;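 active means luciferase activation factor, scaled between plate controls, of at least 2 with compound at 10 µM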
Target sequence (P08659 whole entry, looked up): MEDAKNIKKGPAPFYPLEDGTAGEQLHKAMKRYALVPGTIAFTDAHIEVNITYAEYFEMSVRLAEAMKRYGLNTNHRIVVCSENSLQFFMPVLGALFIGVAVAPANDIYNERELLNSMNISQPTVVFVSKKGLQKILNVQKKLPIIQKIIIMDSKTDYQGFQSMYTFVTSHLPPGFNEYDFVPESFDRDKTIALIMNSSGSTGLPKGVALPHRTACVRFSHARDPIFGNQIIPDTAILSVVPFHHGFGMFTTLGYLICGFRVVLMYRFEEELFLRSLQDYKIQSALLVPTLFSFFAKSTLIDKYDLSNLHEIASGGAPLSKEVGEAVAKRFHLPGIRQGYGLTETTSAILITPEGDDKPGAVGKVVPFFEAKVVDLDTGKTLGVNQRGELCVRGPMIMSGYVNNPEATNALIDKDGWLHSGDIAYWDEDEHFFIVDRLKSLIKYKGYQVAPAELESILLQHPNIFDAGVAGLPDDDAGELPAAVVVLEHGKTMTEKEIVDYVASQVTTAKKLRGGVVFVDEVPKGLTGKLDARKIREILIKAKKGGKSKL
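System: Luciferase/luciferin detection reagent, cell-free biochemical luciferase assay | Medium: PBS buffer for ATP | Dosing: Test compounds dosed from 2 mM stocks in 100% DMSO | Timing: 10 min at ambient temperature | Signal: Luminescence measurement of luciferase light output | Evaluation: Luciferase activation, seen as luminescence increase over controls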
APP 5'UTR act: APP 5'UTR luciferase reporter activation. SH-SY5Y APP 5'UTR luciferase reporter, luminescence; zero percent = DMSO vehicle wells. activation, % at 2 µM. 1% of 190,000 active;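 active means activation above a set limit, based on mean plus 3 SD of controls, cut at about 140% in these data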
FLuc inhib CS: counter-screen for luciferase assay inhibitors: firefly luciferase inhibition. P08659. ATPLite firefly luciferase biochemical luminescence, 10 min. inhibition, % at 10 µM. 1.5% of 200,000 active;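 active means inhibition above about 50% when tested at 10 µM, limit read from the data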
NF-kB neuron act: raises NF-kB expression in human neuronal cells | NF-kB reporter expression; active compounds read high | fold change at 12.5 µM | 1.6% of 190,000 active | AID 1239; in the data active means fold change above about 3.3
STAT1 activator: STAT1 signaling activation. NIH 3T3 STAT1-luciferase reporter, IFN-gamma, luminescence; 100% = IFN-gamma alone, no compound. activation (% of control), % at 5.5 µM. 2.6% of 200,000 active;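 active means activation above the screen-wide mean activation plus 3 SD, cut at about 130% in these data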;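 further: raw ratio to IFN-gamma control signal so 100% means no change and 0% no light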
Pf gamet viab: P. falciparum stage V gametocyte viability inhibition; P. falciparum stage V gametocytes, ATP luminescence, 24 h; inhibition, % at 10.9 µM; 0.065% of 150,000 active;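 active means inhibition above the mean plus 3 SD of compounds within the control limits, set per campaign, cut at about 38% in these data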;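 further: 0% = DMSO wells and 100% = medium only without gametocytes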
* = called active by the depositor; / = no result shown. Sampled rows, rich in hits. Any-hit rate of the full collection: about 3.5%.

SMILES	FLuc act counter	APP 5'UTR act	FLuc inhib CS	NF-kB neuron act	STAT1 activator	Pf gamet viab
O=C(NCCOc1ccccc1Cl)c1cc(F)c(F)cc1Cl	1	124	-2	3.8*	130*	/
O=C(Cc1nc2ccccc2[nH]1)c1cccc([N+](=O)[O-])c1	/	/	/	/	/	13
CC(=O)c1sc(NC(=O)c2ccc(C(C)(C)C)cc2)nc1C	0.7	73	30	2.8	130*	-10
Cc1ccc(N2C(=O)c3ccc(N)cc3C2=O)cc1	0.7	29	26	3.5*	149*	-23
C=CCOc1ccc(CN(C)CC(=O)Nc2ccccc2[N+](=O)[O-])cc1	1	2	-4	0.96	89	-11
CCOC1(C(F)(F)F)NC(=O)N(Cc2ccc(OC)cc2)C1=O (configuration not stated)	1	10	-1	0.95	97	-11
CC1N/C(=C\C(=O)c2ccccc2)N(O)C1(C)C (configuration not stated)	0.4	91	63*	1.8	134*	/
O=C(O)CCn1[nH]c(=O)c2ccccc2c1=O	1.1	6	-6	1	102	/
O=C(NC1CCCCC1)c1ccc(S(=O)(=O)c2ccccc2)cc1	1	-8	-1	1.2	92	5
CC(C)c1ccc(NC(=O)C(=O)C2C(=O)Nc3ccccc32)cc1 (configuration not stated)	0.5	2	52*	1.5	104	/
Cc1ccc2nc(-c3ccccc3)nc(SC(C)C(=O)NCc3cccs3)c2c1 (configuration not stated)	1	-4	-4	5*	96	/
CC1CCN(CCCOc2ccc(OCc3ccccc3)cc2)CC1	1.1	7	-6	5.1*	109	/
COc1cccc(/C(N)=N/OC(=O)Cc2ccccc2[N+](=O)[O-])c1	1	13	-1	1.5	130*	-5
CSC1=N/C(=C\c2ccc(C)s2)C(=O)S1	0.8	2	23	1.1	102	-3
O=C(CCCO)N/N=C/c1ccccc1[N+](=O)[O-]	1.1	-7	-5	1.1	91	/
CC(C)Oc1ccc(-c2cc(C(=O)NCCN3CCOCC3)c3ccccc3n2)cc1	0.3	22	65*	1.2	124	/
CCOc1cccc2c1OC(c1cc(OC)c(OC)c(OC)c1)N1N=C(c3ccc(C)o3)CC21 (configuration not stated)	0.5	137*	52*	0.82	89	/
Cc1nn2cc(-c3ccc(-c4ccccc4)cc3)nc2s1	0.8	117	23	4.4*	113	/
O=C(Nc1c(O)c2ccccc2[nH]c1=O)c1ccco1	/	/	/	/	/	9
COc1ccc(-c2cn(Cc3ccc(C(N)=O)cc3)c(-c3ccncc3)n2)cc1	/	/	/	/	/	13
O=C(c1ccco1)N1CCN(C(=O)c2ccc(COc3ccc4c(c3)CCC4)o2)CC1	1	-4	4	0.45	132*	-5
Cc1cccc(-c2nc3cc(NC(=O)C4CCCO4)ccc3o2)c1 (configuration not stated)	0.2	138*	83*	4.7*	130*	-7
Cc1ccc(NC(=O)N2CCc3ccccc3C2)cc1	0.8	75	18	3.5*	148*	-3
CC(=O)NCc1ccc(-c2nc3ccccc3s2)cc1	0.4	151*	64*	1.1	136*	22
Cc1ccc(-c2nc3ccc(Cl)cc3n2OC(C)C(=O)O)cc1 (configuration not stated)	1	116	3	1.7	141*	3
SMILES	FLuc act counter	APP 5'UTR act	FLuc inhib CS	NF-kB neuron act	STAT1 activator	Pf gamet viab
O=C(CCCN1CCOCC1)c1ccc2c(c1)OCCO2	0.9	101	5	1.4	142*	/
Fc1ccc(Nc2ccc3ccccc3n2)c(F)c1	0.3	200*	70*	11*	58	-11
COc1ccc(C(F)(F)F)cc1N/C=C/c1nnnn1-c1ccc(C)cc1	/	/	/	/	/	7
COc1ccc(NC(=O)c2ccc3c(c2)OCO3)cc1[N+](=O)[O-]	0.7	37	26	1.2	139*	20
CCc1cc2ccc(C)cc2nc1SCC(=O)Nc1cc(C)on1	1.1	2	-8	0.92	101	-10
O=C(OCc1cccc(F)c1)c1ccc2c(c1)-c1ccccc1C2=O	1.1	3	-8	1.5	109	/
COc1ccc(N(CCCN2C(=O)c3cccc4cccc(c34)C2=O)C(=O)c2cccc(OC)c2)cc1	1	18	-4	0.63	99	14
COc1ccc(-c2csc(Nc3ccc(C)cn3)n2)cc1	0.9	77	7	/	139*	15
CCn1cc(Cl)c(C(=O)N2N=C3/C(=C/c4cccs4)CCCC3C2c2cccs2)n1 (configuration not stated)	1.1	18	-9	0.78	87	11
Cc1nn(Cc2nnc(SCC(=O)Nc3ccc(Cl)cc3)n2C)c(C)c1[N+](=O)[O-]	/	/	/	/	/	-7
CNC(=S)N1CCN(c2ccc(Cl)c(Cl)c2)CC1	1.1	-2	-7	/	83	4
COC(=O)c1ccc(C2C(C(C)=O)=C(C)Nc3ncnn32)cc1 (configuration not stated)	1.1	5	-8	1.5	113	/
Cn1cccc1C1Nc2ccccc2NC2=C1C(=O)CC(C)(C)C2 (configuration not stated)	1	139*	-5	0.83	102	/
CC(=O)Nc1ccc(/C=N/Nc2nc3ccccc3s2)cc1	/	/	/	/	/	-8
CNc1ncc(C(=O)c2ccc(Br)cc2)s1	0.6	94	41	3.5*	140*	6
CC(C)c1ccc(NC(=O)C(c2ccccc2)N(C)C(=O)CCc2c[nH]c3ccccc23)cc1 (configuration not stated)	/	/	/	/	/	-23
CCOC(=O)C1CCCN(Cc2nc(Cc3ccccc3Cl)no2)C1 (configuration not stated)	1	14	-2	1.4	102	16
C[C@@H]1CN([C@@H](C)CO)C(=O)c2cccc(NC(=O)C3CCCCC3)c2O[C@@H]1CN(C)C(=O)NC1CCCCC1	/	/	/	/	/	12
CNc1nnc(-c2ccc(N(C)C)cc2)s1	0.1	115	92*	4.7*	87	/
Cc1cccc(-n2ncc3c(N4CCCC4)ncnc32)c1	0.1	138*	87*	4.8*	108	/
O=C(c1ccccc1)N1CCN(S(=O)(=O)c2cccc(NS(=O)(=O)c3ccccc3)c2)CC1	1	1	-2	1.6	95	-9
N#C/C(=C\c1ccc(OCc2ccccc2)cc1)C(N)=O	1	58	5	1.9	130*	12
CC1CCN(C(=O)c2cc(-c3ccccc3O)on2)CC1	0.7	134	26	7.3*	113	/
C/C(=N/NC(=O)c1cccs1)c1cccc(N)c1	0.9	111	8	2.1	121	-3
C=CCOCC(O)CS(=O)(=O)Cc1ccc(Cl)cc1 (configuration not stated)	1.1	2	-5	1.1	101	/
SMILES	FLuc act counter	APP 5'UTR act	FLuc inhib CS	NF-kB neuron act	STAT1 activator	Pf gamet viab
COc1cc(Cl)c(C)cc1NC(=O)c1ccc(NS(=O)(=O)c2ccc(F)c(F)c2)cc1	1	12	-4	0.95	96	/
COc1ccc(NS(=O)(=O)c2cc(NC(=O)c3cccnc3Cl)ccc2N2CCCC2)cc1	/	/	/	/	/	-8
O=C1c2ccccc2C(=O)c2cc(NC(=O)C3CC3)ccc21	0.8	139*	22	4.5*	130*	3
CCCCNc1ncnc2c1cnn2-c1ccccc1	0.7	102	35	5.7*	134*	/
CN(N=Nc1ccc([N+](=O)[O-])cc1)c1ccccc1	0.9	52	5	2.8	139*	4
O=C(Cc1cn2ccsc2n1)OCc1ccccc1	1	6	0	5.3*	107	17
